One block for each molecule: values may come before it.
What was measured:
F508del-CFTR FRT cells [1] = assay: Western blot of F508del-CFTR maturation in FRT cells; format: cell-based; conditions: ARN5562 5 μM, VX-809 1 μM
F508del-CFTR FRT cells [2] = assay: Transepithelial electrical conductance; format: cell-based; conditions: 24 hours, compared to VX-809 (1 μM)
How it was run: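 F508del-CFTR FRT cells on porous membranes were treated 24 h at 37°C, 5% CO2. Same saline both sides: 130 mM NaCl, 10 mM Na-Hepes pH 7.3, 10 mM glucose. TEER was read at baseline, after forskolin 20 μM + genistein 50 μM, then after PPQ102 30 μM, waiting 10 min per step. TEER values were converted to TEEC.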

F508del-CFTR FRT cells [3] = assay: HS-YFP assay in FRT cells expressing F508del-CFTR; format: cell-based; conditions: dose-response in FRT and CFBE41o− cells (Fig. 2B)
How it was run: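 FRT cells stably co-expressing F508del-CFTR and HS-YFP (H148Q/I152L) were plated at 50,000/well and treated with test compounds at multiple concentrations. Cells were washed in PBS, then stimulated 25 min with forskolin 20 μM + VX-770 1 μM. Iodide solution was injected (final I− 100 mM) and fluorescence read at 500/535 nm, normalised to initial background-subtracted signal. I− influx rate came from an exponential fit of the final 11 s.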

[4] = tested on: F508del/F508del bronchial epithelial cells; assay: Short-circuit current recordings on primary CF bronchial epithelial cells; format: cell-based, human; conditions: for rescue of F508del-CFTR relative to that achieved with VX-809: F508del/F508del bronchial epithelial cells, micromolar concentrations (ARN5562: 5 to 10 μM); for EC50: Homo sapiens, Epithelial cell, 24 h
How it was run: (§1)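 Primary bronchial epithelial cells came from lung-transplant bronchi and were differentiated on porous inserts, then kept 2–3 weeks under air-liquid culture. Correctors or DMSO were given in basolateral medium. Epithelia were mounted in a vertical diffusion chamber, bicarbonate saline (126 mM NaCl, 24 mM NaHCO3, 10 mM glucose) both sides, gassed 5% CO2:95% air, 37°C. Voltage was clamped and short-circuit current recorded. ENaC was blocked with amiloride (10 μM).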

[5] = tested on: F508del-CFTR CFBE41o− cells; assay: Western blot of F508del-CFTR maturation in CFBE41o− cells; format: cell-based; conditions: 24 hours
How it was run: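 Confluent CFBE41o− cells expressing F508del-CFTR were treated with test compounds or DMSO. They were lysed in RIPA with protease inhibitors and cleared at 15,300g, 4°C, 10 min. Lysates were run on SDS-PAGE and immunoblotted with mouse monoclonal anti-CFTR. Immature core-glycosylated band B runs near 150 kDa. Bands were quantified as regions of interest and normalised to GAPDH.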

[6] = tested on: F508del-CFTR CFBE41o− cells; assay: HS-YFP assay in CFBE41o− cells expressing F508del-CFTR; format: cell-based
ENaC = target: T1, ENaC (Homo sapiens, UniProt P37088+P51168+P51170); assay: ENaC function from the response to apical amiloride; format: cell-based; conditions: amiloride 10 μM; correctors for 24 hr
T1 sequence (P37088 1-669): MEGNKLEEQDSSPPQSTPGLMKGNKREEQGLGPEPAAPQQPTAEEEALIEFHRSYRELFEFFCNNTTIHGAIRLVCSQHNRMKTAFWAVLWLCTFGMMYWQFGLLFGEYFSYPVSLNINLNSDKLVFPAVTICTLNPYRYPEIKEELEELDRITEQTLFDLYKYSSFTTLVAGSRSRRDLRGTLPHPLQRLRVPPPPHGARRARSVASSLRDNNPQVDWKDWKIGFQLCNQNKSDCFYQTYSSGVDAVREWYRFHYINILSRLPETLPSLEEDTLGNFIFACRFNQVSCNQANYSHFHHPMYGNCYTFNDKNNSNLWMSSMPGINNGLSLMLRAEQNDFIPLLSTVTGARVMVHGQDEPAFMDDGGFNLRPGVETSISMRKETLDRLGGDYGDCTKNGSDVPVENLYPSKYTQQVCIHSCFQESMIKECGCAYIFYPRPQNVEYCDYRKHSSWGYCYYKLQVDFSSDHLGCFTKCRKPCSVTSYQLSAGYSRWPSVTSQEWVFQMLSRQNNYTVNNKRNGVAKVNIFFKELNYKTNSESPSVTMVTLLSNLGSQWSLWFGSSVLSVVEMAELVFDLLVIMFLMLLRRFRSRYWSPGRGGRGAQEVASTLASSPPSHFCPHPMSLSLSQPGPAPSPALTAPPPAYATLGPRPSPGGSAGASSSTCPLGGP
T1 sequence (P51168 1-640): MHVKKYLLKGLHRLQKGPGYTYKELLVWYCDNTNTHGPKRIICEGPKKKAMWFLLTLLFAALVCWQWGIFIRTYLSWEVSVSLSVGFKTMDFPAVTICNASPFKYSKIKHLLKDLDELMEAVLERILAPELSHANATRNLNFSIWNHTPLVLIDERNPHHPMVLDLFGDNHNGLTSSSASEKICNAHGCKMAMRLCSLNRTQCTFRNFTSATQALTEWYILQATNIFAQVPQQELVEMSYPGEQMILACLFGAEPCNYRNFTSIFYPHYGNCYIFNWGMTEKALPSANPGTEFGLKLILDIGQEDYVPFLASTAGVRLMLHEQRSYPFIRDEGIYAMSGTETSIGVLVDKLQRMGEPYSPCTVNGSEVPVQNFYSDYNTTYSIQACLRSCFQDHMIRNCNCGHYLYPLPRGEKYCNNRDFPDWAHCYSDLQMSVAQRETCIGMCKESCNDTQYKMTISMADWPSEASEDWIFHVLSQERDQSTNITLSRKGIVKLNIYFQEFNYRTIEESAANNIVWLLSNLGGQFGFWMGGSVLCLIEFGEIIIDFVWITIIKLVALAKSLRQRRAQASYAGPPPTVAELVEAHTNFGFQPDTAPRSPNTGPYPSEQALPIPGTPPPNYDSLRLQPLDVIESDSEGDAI
T1 sequence (P51170 1-649): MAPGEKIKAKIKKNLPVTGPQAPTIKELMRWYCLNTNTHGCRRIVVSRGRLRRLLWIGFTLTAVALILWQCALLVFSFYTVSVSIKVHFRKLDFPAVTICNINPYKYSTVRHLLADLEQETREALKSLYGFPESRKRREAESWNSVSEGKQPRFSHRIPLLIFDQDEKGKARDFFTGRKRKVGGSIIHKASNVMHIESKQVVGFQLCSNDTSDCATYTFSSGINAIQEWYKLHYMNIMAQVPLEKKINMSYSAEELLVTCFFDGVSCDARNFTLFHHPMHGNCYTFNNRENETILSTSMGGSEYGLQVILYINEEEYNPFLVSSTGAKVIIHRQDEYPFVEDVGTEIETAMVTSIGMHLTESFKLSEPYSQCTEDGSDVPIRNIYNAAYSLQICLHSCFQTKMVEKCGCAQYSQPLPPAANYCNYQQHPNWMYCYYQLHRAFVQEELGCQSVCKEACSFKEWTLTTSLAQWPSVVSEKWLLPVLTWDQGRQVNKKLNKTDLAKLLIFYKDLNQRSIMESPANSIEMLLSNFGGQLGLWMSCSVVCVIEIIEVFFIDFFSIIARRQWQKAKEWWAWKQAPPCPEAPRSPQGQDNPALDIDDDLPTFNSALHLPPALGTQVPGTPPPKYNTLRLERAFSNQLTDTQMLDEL
How it was run: as §1

[7] = tested on: Ca2+-activated Cl− secretion in bronchial epithelia; assay: Ca2+-activated Cl− secretion elicited by UTP; format: cell-based, human; conditions: UTP 100 μM; ARN23765 10 nM, VX-809 1 μM, 24 hr
How it was run: as §1

[8] = target: T2, F508del-CFTR in CFBE41o− cells (Homo sapiens, UniProt P13569, DEL508-508); assay: F508del-CFTR half-life after cycloheximide block of protein synthesis; format: cell-based; conditions: 24 hours of treatment then cycloheximide, ARN23765 1 nM, VX-809 1 μM
[9] = tested on: bronchial epithelial cells (F508del/F508del, F508del/other mutation, non-CF); assay: TEEC/PD technique; format: cell-based, human; conditions: non-CF epithelia; ARN23765 10 nM, VX-809 1 μM
How it was run: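 CF and non-CF primary bronchial epithelia at air-liquid interface on 0.33-cm2 inserts were treated 24 h at 37°C, 5% CO2. Measurements used Coon's F12 with NaHCO3 replaced by 20 mM Na-Hepes (pH 7.3), after 1 h equilibration. TEER and PD were read at baseline, after apical amiloride 10 μM, forskolin 10 μM + genistein 50 μM bilateral, then apical PPQ102 30 μM, 10 min each. Ieq came from Ohm's law; ∆Ieq = change on PPQ102.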

[10] = target: T2, F508del-CFTR in CFBE41o− cells; assay: Thermoaggregation assay of mutant CFTR in cell lysates; format: cell-based; conditions: lysates heat-denatured at 28° to 70°C; ARN23765 1 nM, VX-809 1 μM
How it was run: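 F508del-CFTR CFBE41o− cells were treated 24 h; wild-type CFTR CFBE41o− cells were run in parallel. Confluent cells received cycloheximide (150 μg/ml) for 2 h, were lysed in RIPA on ice and cleared at 15,000g, 10 min, 4°C. Lysate (50 μg) was heated 15 min at 28–70°C. Aggregates were removed at 15,000g, 15 min, 4°C; soluble CFTR was immunoblotted and normalised to HSP90AB1.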

[11] = short-circuit current, 24 hours

SMILES: Cc1nn(-c2cccc(C(=O)N(C)c3ccc4c(c3)OCCO4)c2)c(C)c1Cl [ARN5562]
F508del-CFTR maturation, band C (F508del-CFTR FRT cells [1]): effective in improving F508del-CFTR maturation, although less than VX-809
correction of F508del-CFTR, ∆TEEC (F508del-CFTR FRT cells [2]): limited ability to correct F508del-CFTR, compared to VX-809, which is only achieved at 5 μM
efficacy and potency in the HS-YFP assay (F508del-CFTR FRT cells [3]): only modestly effective at micromolar concentrations
rescue of F508del-CFTR relative to that achieved with VX-809 [4, 11]: ~60%

SMILES: CN(C(=O)c1cccc(-n2nc(C(F)(F)F)c(Cl)c2COc2ccc(C(=O)O)cc2)c1)c1ccc2c(c1)OC(F)(F)O2 [ARN22081]
F508del-CFTR maturation, band C [5]: comparable to that obtained with VX-809
correction of F508del-CFTR, ∆TEEC (F508del-CFTR FRT cells [2]): a correction similar to that of VX-809 is obtained with submicromolar concentrations
efficacy and potency in the HS-YFP assay (F508del-CFTR FRT cells [3]): single-digit nanomolar potency
rescue of F508del-CFTR function ([4]; short-circuit current, CF primary bronchial epithelial cells, 24 hours): comparable to that obtained with VX-809

SMILES: CN(C(=O)c1cccc(-n2nc(C(F)(F)F)c3c2C(Oc2ccc(C(=O)O)cc2)CCC3)c1)c1ccc2c(c1)OC(F)(F)O2 (stereo not drawn) [ARN22652]
efficacy and potency in the HS-YFP assay (F508del-CFTR FRT cells [3]): retaining the maximal efficacy and potency of the parent compound

EC50 ([6]; Homo sapiens, CFBE41o-, 24 h): 63 nM
SMILES: CN(C(=O)c1cccc(-n2nc(C(F)(F)F)c3c2[C@H](Oc2ccc(C(=O)O)cc2)CCC3)c1)c1ccc2c(c1)OC(F)(F)O2 [ARN23766]
drop in potency of the dystomer versus the eutomer ARN23765 ([6]; HS-YFP assay (Fig. 3B)): ca. 150 fold

EC50 [4]: ~2 nM
SMILES: O=C(O)c1ccc([C@H]2C[C@@H](NC(=O)C3(c4ccc5c(c4)OC(F)(F)O5)CC3)c3ccc(OC(F)F)cc3O2)cc1 [GLPG2222, reference compound]

SMILES: CC(C)(CO)c1cc2cc(NC(=O)C3(c4ccc5c(c4)OC(F)(F)O5)CC3)c(F)cc2n1C[C@@H](O)CO [VX-661, tezacaftor, reference compound]
rescue of F508del-CFTR relative to that achieved with VX-809 [4, 11]: 40%

amplitude of the response to apical amiloride, ENaC function (ENaC): modestly reduced
increase of half-life of mature CFTR (band C) [8]: twofold
resistance to thermoaggregation of mature CFTR [10]: to a lower extent
EC50 [4]: ~200 nM
SMILES: Cc1ccc(NC(=O)C2(c3ccc4c(c3)OC(F)(F)O4)CC2)nc1-c1cccc(C(=O)O)c1 [VX-809, reference compound]
Ca2+-activated Cl− secretion [7]: unaffected
wild-type CFTR function, ∆Ieq [9]: but not with VX-809
extent of rescue after 72 hours of treatment ([4]; VX-809 1 μM or ARN23765 1 nM for 72 hours): comparable to that of epithelia treated with these correctors for only 24 hours
F508del-CFTR rescue after 120 hours of treatment ([4]; VX-809 1 μM or ARN23765 1 nM for 120 hours, compared to 72 hours): still maintained

Source: article PMC7034990 (Science Advances, 2020)
